Reference: ChEMBL document CHEMBL1127827, “In vivo inhibition of cathepsin B by peptidyl (acyloxy)methyl ketones” (J Med Chem, 1994)

Assays:
Cathepsin B (Bos taurus) = Cathepsin B (Bos taurus) (UniProt P07688); experiment: Rate of cathepsin B inactivation in vitro in bovine spleen; type: tissue-based
In short: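 Purified bovine spleen cathepsin B; continuous fluorometric assay in 0.1 M potassium phosphate, 1.25 mM EDTA, 1 mM dithiothreitol, pH 6.0, 25 °C; second-order inactivation rate constant k/K (M-1 s-1) determined.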

Rattus norvegicus [1] = experiment: Percentage of control was measured on rat liver cathepsin B by a single oral dose.(dose =50 mg/kg); type: functional
In short: (§1)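 Rats dosed once by gavage with compound suspended in CMC; livers taken 4-5 h postdose, frozen, homogenized and centrifuged; supernatant cathepsin B activity read with Z-Arg-Arg-NMec at pH 6.0, 37 °C, 30 min, quenched with chloroacetate/acetate pH 4.3; specific activity given as % of vehicle control, two dilutions in triplicate, 4-5 animals per group.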

Rattus norvegicus [2] = experiment: Percentage of control was measured on rat liver cathepsin B by a single intraperitoneal dose.(dose =10 mg/kg); type: functional
In short: (§2)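 Female Lewis rats, single intraperitoneal dose as CMC suspension; livers removed 4-5 h postdose, frozen homogenate supernatant assayed fluorimetrically with Z-Arg-Arg-NMec in 0.1 M KH2PO4 pH 6.0, 1 mM EDTA, 1 mM DTT, 37 °C 30 min; protein-normalized activity as % of CMC control; two dilutions in triplicate per animal, 4-5 animals per group.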

Rattus norvegicus [3] = experiment: Percentage of control was measured on rat liver cathepsin B by a single oral dose of 50 mg/kg; type: functional; in short: as §1
Rattus norvegicus [4] = experiment: Percentage of control was measured on rat liver cathepsin B by a single oral dose.(dose =100 mg/kg); type: functional; in short: as §1
Rattus norvegicus [5] = experiment: Percentage of control was measured on rat liver cathepsin B by a single intraperitoneal dose.(dose =100 mg/kg); type: functional; in short: as §2
Rattus norvegicus [6] = experiment: Percentage of control was measured on rat liver cathepsin B by a single intraperitoneal dose of 10 mg/kg; type: functional; in short: as §2
Rattus norvegicus [7] = experiment: ED50 value was determined for rat skeletal muscle at 20h postdose by subcutaneous administration; type: functional; settings: Muscle tissue, sc
In short: (§3)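 Female Lewis rats (150-200 g, usually four per group), single subcutaneous dose suspended in CMC; heart, liver or skeletal muscle harvested 20 h postdose, frozen in liquid nitrogen, homogenized, clarified at 15000g. Cathepsin B measured as Z-Arg-Arg-NMec (20 μM solution) hydrolysis, pH 6.0, 37 °C 30 min, fluorescence ex 340/em 460; specific activity as % of vehicle control; ED50 from dose-response.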

Rattus norvegicus [8] = experiment: ED50 value was determined for rat liver at 20h postdose by subcutaneous administration; type: functional; settings: sc; in short: as §3
[9] = Half-life measured in rat plasma
Rattus norvegicus [10] = experiment: Percent inhibition was measured on rat heart cathepsin B by a single subcutaneous dose of 20 mg/kg
Rattus norvegicus [11] = experiment: Percent inhibition was measured on rat spleen cathepsin B by a single subcutaneous dose of 20 mg/kg
Rattus norvegicus [12] = experiment: Percent inhibition was measured on rat pancreas cathepsin B by a single subcutaneous dose of 20 mg/kg
Rattus norvegicus [13] = experiment: Percent inhibition was measured on rat liver cathepsin B by a single subcutaneous dose of 20 mg/kg
[14] = Half-life measured in in vitro Cathepsin B assay in human plasma; type: ADME, cell-free
Rattus norvegicus [15] = experiment: ED50 value was determined for rat heart at 20h postdose by subcutaneous administration; type: functional; settings: sc; in short: as §3
Rattus norvegicus [16] = experiment: Percent inhibition was measured on rat skeletal tissue cathepsin B by a single subcutaneous dose of 20 mg/kg

| SMILES | k/K (Cathepsin B (Bos taurus)) | Control (Rattus norvegicus [1]) | Control (Rattus norvegicus [3]) | also measured |
| --- | --- | --- | --- | --- |
| COC(=O)CCC(=O)N[C@@H](Cc1ccccc1)C(=O)N[C@H](C)C(=O)COC(=O)c1c(C)cc(C)cc1C | 4000 M⁻¹ s⁻¹ | 50% |  | Control (Rattus norvegicus [2]): 38% |
| Cc1cc(C)c(C(=O)OCC(=O)[C@@H](C)NC(=O)[C@H](Cc2ccccc2)NC(=O)c2ccc(C(=O)NS(=O)(=O)c3ccccc3)cc2)c(C)c1 | 2500 M⁻¹ s⁻¹ | 62% |  | Control (Rattus norvegicus [2]): 68% |
| COc1ccc(C[C@H](NC(=O)OCc2ccccc2)C(=O)N[C@@H](CCCCN)C(=O)COC(=O)c2c(C)cc(C)cc2C)cc1.O=C(O)C(F)(F)F | 170000 M⁻¹ s⁻¹ |  | 30% |  |
| CC(NC(=O)[C@H](Cc1ccccc1)NC(=O)OCc1ccccc1)C(=O)CF (some centres not stated) | 21000 M⁻¹ s⁻¹ |  | 7% |  |
| CC(C)C[C@H](NC(=O)[C@H]1O[C@@H]1C(=O)O)C(=O)NCCCCN=C(N)N [E-64] |  |  |  | Control (Rattus norvegicus [6]): 24% |
| Cc1cc(C)c(C(=O)OCC(=O)CNC(=O)[C@H](Cc2ccccc2)NC(=O)CCC(=O)O)c(C)c1 | 700 M⁻¹ s⁻¹ |  | 49% |  |

More lines, main results first:

| k/K (Cathepsin B (Bos taurus)) | SMILES | Control (Rattus norvegicus [1]) | Control (Rattus norvegicus [3]) | also measured |
| --- | --- | --- | --- | --- |
| 14000 M⁻¹ s⁻¹ | Cc1cc(C)c(C(=O)OCC(=O)[C@@H](C)NC(=O)[C@H](Cc2ccccc2)NC(=O)OCc2ccccc2)c(C)c1 |  |  | Control (Rattus norvegicus [4]): 78%; Control (Rattus norvegicus [5]): 69% |
| 9900 M⁻¹ s⁻¹ | Cc1cc(C)c(C(=O)OCC(=O)CNC(=O)[C@H](Cc2ccccc2)NC(=O)OCc2ccccc2)c(C)c1 | 29% |  |  |
| 1000 M⁻¹ s⁻¹ | Cc1cc(C)c(C(=O)OCC(=O)[C@@H](C)NC(=O)[C@H](Cc2ccccc2)NC(=O)CCC(=O)O)c(C)c1 | 31% |  | Control (Rattus norvegicus [2]): 23% |
| 230000 M⁻¹ s⁻¹ | Cc1cc(C)c(C(=O)OCC(=O)[C@H](CCCCN)NC(=O)[C@H](Cc2ccccc2)NC(=O)OCc2ccccc2)c(C)c1.Cl |  | 11% | Control (Rattus norvegicus [6]): 4%; ED50 (Rattus norvegicus [7]): 1 mg/kg; ED50 (Rattus norvegicus [8]): 2.4 mg/kg; half-life [9]: 1.6 h; Inhibition % (Rattus norvegicus [10]): 94%; Inhibition % (Rattus norvegicus [11]): 98%; Inhibition % (Rattus norvegicus [12]): 96%; Inhibition % (Rattus norvegicus [13]): 96%; half-life [14]: > 33 h; ED50 (Rattus norvegicus [15]): ~0.1 mg/kg; Inhibition % (Rattus norvegicus [16]): 72% |
| 63000 M⁻¹ s⁻¹ | Cc1c(C)c(C(=O)OCC(=O)[C@H](C)NC(=O)[C@H](Cc2ccccc2)NC(=O)OCc2ccccc2)c(C)c(C)c1C(=O)O |  | 79% | Control (Rattus norvegicus [6]): 53% |
